# rRNA inh HTS – selective bacterial rRNA inhibition in E. coli | E. coli WT GFP vs humanized-ribosome RFP mutants, fluorescence, 24 h; active compounds read low; DMSO median 0, no signal -100 | GFP signal change (wild-type ribosome), % (test concentration not listed) | 1.6% of 350,000 active;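 active means significant combined selectivity score with lowered wild-type GFP, culture density cut under 30%, mutant RFP and density less affected; inactive means any of these conditions unmet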
# Cneo AK release – causes C. neoformans cell lysis | 0.2% of 360,000 active | lysis activity, % at 15 µM | AID 651654 | adenylate kinase release luminescence, 4 h; normalised: neutral wells 0, clomiphene wells 100;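 active means mean lysis activity across replicates of at least 80%, whatever share of replicates individually reach that level; inactive means mean lysis activity below 80%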
#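 Material: C. neoformans cells | Amount: Yeast cell density of 5 × 10^6 cells/mL | Medium: Fresh YPD growth medium | Dosing: Single dose | Times: Static 4 h at 37 °C with compound, 1 h detection | Detection: AK luminescence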
# AF4-AF9 inh – inhibitors of human MLL-AF4/AF9 interaction. P42568. AlphaScreen, biotin-AF4 peptide binding to FLAG-AF9. inhibition, % at 10 µM. 0.47% of 350,000 active. AID 651704;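 active means every replicate reaching a set inhibition limit, whatever the replicate mean, cut at about 25% in these data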;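 further: 0% = plate neutral control median and 100% = total signal loss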
# PfHsp90 yeast 2 – growth inhibition of yeast expressing Plasmodium Hsp90. inhibition, % at 9.4 µM. S. cerevisiae expressing PfHsp90, BacTiter-Glo ATP, 48 h; yeast lacking PDR1 and PDR3 efflux regulators. AID 504621. 0.32% of 310,000 active;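 active means every replicate shows inhibition above about 80%, whatever the replicate mean, limit read from the data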;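 further: 0% = DMSO neutral controls and 100% = 20 µM radicicol positive controls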
# DENV2 CPE rescue – inhibitors of DENV2 cytopathic effect; DENV2-infected cells, cytopathic effect rescue, plate reader; CPE inhibition, % at 9.99 µM; 1.7% of 350,000 active; in the data active means CPE inhibition above about 20%, passing the limit was not always enough; tested in BHK-21 cells;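 further: 0% = median of neutral control wells and 100% = median of positive control wells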
# S100A4 MyoIIA – S100A4-myosin IIA interaction inhibition; P26447; S100A4/TAMRA-MyoIIA peptide fluorescence polarization; inhibition, % at 10.7 µM; 0.14% of 360,000 active; AID 652163;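 active means mean inhibition of at least 70% across replicates, with every replicate also reaching that level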
# Target sequence (P26447 whole entry, looked up): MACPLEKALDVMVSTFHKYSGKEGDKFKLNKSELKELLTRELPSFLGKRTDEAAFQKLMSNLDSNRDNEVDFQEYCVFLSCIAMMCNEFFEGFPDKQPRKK
#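 Test system – S100A4 monomer (human) · Compound – single-point compound testing · Schedule – 5 min incubation before reading · Probe or stimulus – TAMRA-labelled myosin IIA heavy-chain peptide probe, 5 nM · Benchmarks – neutral control DMSO, positive control TFP · Medium – Calcium-containing HEPES buffer, pH 7.2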
# Starred values were filed as active, the others as inactive; ? = inconclusive; . = no result shown. Sampled rows, rich in hits. Any-hit rate of the full collection: about 3.2%.
SMILES,rRNA inh HTS,Cneo AK release,AF4-AF9 inh,PfHsp90 yeast 2,DENV2 CPE rescue,S100A4 MyoIIA
CCC(C)NC(=O)N1c2ccccc2Sc2ccccc21 (stereo not drawn),-31*,.,8,-8,7,1
C=CCN1C=C2C(=O)C(C)(OC(=O)CCC(=O)OC)C(=O)C=C2C=C1C1CC1 (stereo not drawn),2,-3,1,.,50*,11
COCCn1c(SCC(=O)Nc2cccnc2Cl)nc2ccccc21,-4,0,-2,-7,0,-4
c1ccc(-c2csc3ncnc(NCc4ccccn4)c23)cc1,.,.,1,21,-3,-8
COc1ccc(/C=N/N2CCN(c3ccc(Cl)cc3)CC2)cc1O,-1,-2,-3,16,32*,-2
COc1ccc(NC(=O)Nc2ccc3c(c2)C(=O)N([C@@H](C)CO)C[C@@H](C)[C@H](CN(C)S(=O)(=O)c2cn(C)cn2)OCCCC[C@H](C)O3)cc1,-2,0,.,.,?,.
COc1cc(C2(c3ccc(O)c(OC)c3)C(=O)N(C)c3ccc(Br)cc32)ccc1O,-43,.,0,9,1,-1
Cc1cccc(-n2c(-c3ccc(Br)o3)n[nH]c2=S)c1,-20*,.,.,9,-4,2
C[C@@H]1CN([C@H](C)CO)C(=O)CCCn2cc(nn2)CO[C@@H]1CN(C)Cc1ccc(C(=O)Nc2ccccc2N)cc1,5,-9,-5,.,7,4
C[C@@H]1CCCCO[C@H](CN(C)C(=O)Nc2ccc3c(c2)OCO3)[C@H](C)CN([C@H](C)CO)C(=O)c2cc(NS(=O)(=O)c3ccccc3)ccc2O1,0,-9,8,.,?,9
CCCNC(=S)NNC(=O)c1cc(C2CC2)nc2ccccc12,0,-1,0,-16,25*,-6
CNC[C@@H]1Oc2ccc(NS(=O)(=O)c3ccc(C)cc3)cc2CC(=O)N([C@@H](C)CO)C[C@@H]1C,5,16,0,.,18,-6
COc1ccc(C#Cc2ccc3c(c2)[C@H]2[C@H](CCN2S(=O)(=O)c2cccc(OC)c2)[C@H](CO)N3C)cc1,4,5,2,.,16,-2
O=C1C(=O)c2ccccc2C(O)=C1c1cccc([N+](=O)[O-])c1,-24*,1,7,-13,3,-7
COc1ccc(N(C)S(=O)(=O)c2cccc(C(=O)NC3CCCC3)c2)cc1,-26,1,-3,.,1,-2
CCCc1[nH]n(-c2nc3ccccc3s2)c(=O)c1C=NCCN1CCOCC1,.,6,.,-22,.,.
CCS(=O)(=O)Nc1ccc2c(c1)C(=O)N(C)C[C@H](OC)[C@H](C)CN(C)[C@H](C)CO2,0,47,-2,.,-5,4
CC(=O)Oc1ccc2c(=O)c(-c3ccccc3)coc2c1,-24*,.,-2,-10,-3,1
COc1ccc(S(=O)(=O)Nc2ccc3c(c2)CC(=O)N([C@H](C)CO)C[C@@H](C)[C@H](CN(C)Cc2ccc(Cl)c(Cl)c2)O3)cc1,2,57,0,.,38*,-5
CCCC(=O)Nc1ccc2c(c1)OC[C@@H](C)N(Cc1cncnc1)C[C@@H](C)[C@@H](OC)CN(C)C2=O,-1,94*,44*,.,-3,4
COc1ccc(NC(=O)N(C)C[C@H]2Oc3ccc(NC(=O)Nc4ccc(F)cc4)cc3CC(=O)N([C@H](C)CO)C[C@@H]2C)cc1,-3,1,0,.,-8,-3
CC(=O)C1=C(c2ccccc2)OC(N)=C(C#N)C1c1ccccc1F (stereo not drawn),-47*,.,1,-2,.,20
Cc1ccc(S(=O)(=O)N(C)C[C@H]2Oc3ccc(NC(=O)c4ccncc4)cc3C(=O)N([C@@H](C)CO)C[C@H]2C)cc1,0,-1,-1,.,-2,-14
Cc1ccc2[nH]c(C)c(CCNC(=O)c3cc4cc([N+](=O)[O-])ccc4oc3=O)c2c1,.,.,.,22,.,.
CC(=O)Nc1ccc2c(c1)C(=O)N(C)[C@H]1CC[C@H](CC(=O)Nc3c(F)cccc3F)O[C@@H]1CO2,-3,.,-7,.,-5,1
SMILES,rRNA inh HTS,Cneo AK release,AF4-AF9 inh,PfHsp90 yeast 2,DENV2 CPE rescue,S100A4 MyoIIA
CC1=C(C)C(=O)C(N2CCOCC2)=CC1=O,20,-2,1,13,.,-9
COc1ccccc1CN1[C@H](CO)[C@@H]2c3ccccc3N(C(=O)C3CCCC3)C[C@@H]21,-8,1,2,.,14,-3
CCNC(=O)Nc1ccc2c(c1)C(=O)N(C)[C@H]1CC[C@H](CC(=O)N[C@@H](C)c3ccccc3)O[C@H]1CO2,1,91*,-8,.,-3,2
Cc1n[nH]c(=O)c2c(NC(=O)CSc3nnc(C4CC4)n3C)oc(C)c12,-2,.,-2,.,39*,-1
CCN(C[C@H]1[C@H](c2ccccc2)[C@H](CO)N1C(C)=O)C(=O)NC(C)C,2,-1,-4,.,27*,-5
COc1ccccc1NC(=O)CSc1nnnn1Cc1ccccc1,-29*,-3,-6,-8,7,-4
C[C@@H]1CN([C@H](C)CO)C(=O)c2cc(NC(=O)CCC(F)(F)F)ccc2O[C@@H](C)CCCCO[C@H]1CN(C)Cc1ccncc1,0,0,0,.,3,3
CC(C)c1ccc(N(C(=O)c2snc(C(N)=O)c2N)C(C(=O)NCC2CCCO2)c2ccc(N(C)C)cc2)cc1 (stereo not drawn),4,2,11,12,32*,-14
Cc1ccc(S(=O)(=O)Nc2ccc3c(c2)C(=O)N([C@@H](C)CO)C[C@@H](C)[C@@H](CN(C)S(=O)(=O)c2cccs2)OCCCC[C@@H](C)O3)cc1,-6,-1,-3,.,40*,-23
Cc1ccc(S(=O)(=O)N(C)C[C@@H]2OCCCC[C@H](C)Oc3ccc(NS(=O)(=O)c4c(C)noc4C)cc3C(=O)N([C@H](C)CO)C[C@@H]2C)cc1,-1,-1,4,.,89*,-6
COc1ccc(NC(=O)Nc2ccc3c(c2)C(=O)N([C@@H](C)CO)C[C@H](C)[C@@H](CN(C)C)OCCCC[C@H](C)O3)cc1,1,-3,3,.,-7,8
CC(=O)N1C[C@H]2CON(C)[C@H]2C[C@H]1c1ccc(-c2ccccc2)cc1,-2,0,-1,.,0,2
CC(C)C#Cc1cnc2c(c1)C(=O)N([C@H](C)CO)C[C@H](C)[C@@H](CN(C)C(=O)c1ccccn1)O2,3,-4,-2,.,12,-3
CN(C)C(=O)[C@H]1[C@H](CO)[C@H]2Cn3c(cccc3=O)[C@@H]1N2C(=O)c1ccccc1,1,2,-1,.,2,126*
O=S(=O)(c1ccccc1)N1CCCCN2[C@H](CO)[C@H](c3ccc(-c4cncnc4)cc3)[C@@H]2C1,-3,-2,-1,.,33*,5
COc1ccc2[nH]c3c(=O)n4c(nc3c2c1)SCCC4,-28*,2,-2,0,0,-9

# Screens (PubChem)
